Rows were chosen to be rich in hits. Some 9% of all compounds tested hit in one or more screens of this group.
M1 antagonist – antagonists of rat M1 muscarinic receptor. Muscarinic acetylcholine receptor M1 (Rattus norvegicus), P08482. CHO-M1 cells, Fluo-4 calcium, ACh EC80 antagonist mode; hits give low values. B-score at 10 µM. hit rate 3.4% among 64,000;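 active = calcium fluorescence response, raw or row-and-column corrected B-score, differing from the plate sample mean either way at a set confidence level, mostly lower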
AP complement – alternative complement pathway inhibitors, primary screen, biochemical, ELISA, human serum, orthogonally pooled compounds; inhibition, % at 5 µM; hit rate 0.08% among 62,000; LPS-coated ELISA, C3 deposition; tested in compound mixtures;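 active = inhibition above 30% in each of the two pooled mixtures holding the compound, so the lower value exceeds 30%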
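Test system – human serum alternative complement pathway, C3 deposition on LPS-coated wells · Buffer or medium – diluted human serum in Mg2+-EGTA GVB++ · Compound dosing – 5 µM each compound, pools of ten, 50 µM per pool · Schedule – 1 h serum-compound exposure at 37 °C · Measured by – Anti-C3 ELISA, OD 450 nm · Read-out basis – percent inhibition of C3 deposition onto LPS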
M1 ag – M1 muscarinic receptor agonists, primary screen, CHO-M1 cells, Fluo-4 calcium, agonist mode; Fluo-4 calcium fluorescence; hits give high values; Muscarinic acetylcholine receptor M1; hit rate 3% among 64,000; B-score at 10 µM;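 active = fluorescence rise, raw or as B-score row- and column-corrected plate score, outside the 99.7% band of its plate's samples, either direction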
mHtt clearance – clearance of mutant huntingtin inclusions, primary screen, imaging, HeLa Exon1htt(103Q)mCFP, confocal imaging | aggregate imaging; zero = plate's median compound well | inhibition, % at 1.5 µM | hit rate 0.42% among 47,000;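 active = inhibition of aggregate fluorescence above about 70%, also judged a hit by eye on the cell image, limit read from the data, passing the limit was not always enough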;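 also: cells exposed to compound for three days before fixation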
D1 allo mod – D1 CRE-luciferase signal change, two-sided – cell-based, HEK293 D1, dopamine EC30, D1 allosteric modulator project, primary screen. dopamine EC30 potentiation; actives deviate in either direction. AID 641, 2007. B-score at 10 µM. hit rate 5.9% among 58,000. D(1A) dopamine receptor (Homo sapiens), P21728;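 active = luminescence count or its row- and column-corrected plate score outside the 99.7% band of the plate's sample wells, on either side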
Target sequence (P21728 whole entry, looked up): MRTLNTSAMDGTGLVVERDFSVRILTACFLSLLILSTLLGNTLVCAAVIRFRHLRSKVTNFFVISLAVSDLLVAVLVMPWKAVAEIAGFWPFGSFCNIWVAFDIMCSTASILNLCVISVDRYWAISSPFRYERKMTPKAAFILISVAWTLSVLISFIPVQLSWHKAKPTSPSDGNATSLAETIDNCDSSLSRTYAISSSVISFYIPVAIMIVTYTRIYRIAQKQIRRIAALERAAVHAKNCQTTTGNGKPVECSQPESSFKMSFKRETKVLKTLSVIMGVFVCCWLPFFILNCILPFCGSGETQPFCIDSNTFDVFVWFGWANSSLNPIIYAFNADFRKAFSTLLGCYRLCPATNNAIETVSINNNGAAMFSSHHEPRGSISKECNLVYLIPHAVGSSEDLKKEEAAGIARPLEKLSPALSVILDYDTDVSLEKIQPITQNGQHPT
Hits are given with their value; i = inactive; nt = not tested or not shown.

SMILES | M1 antagonist | AP complement | M1 ag | mHtt clearance | D1 allo mod
O=C(c1c(Cl)nc2sccn12)N1CCN(c2cccc(Cl)c2)CC1 | i | i | i | i | nt
Nn1cnnc1SCC(=O)Nc1ccc(C2CCCCC2)cc1 | i | i | i | nt | -4.3
O=C1NC(=S)S/C1=C1\Sc2ccccc2N1CCCS(=O)(=O)O | i | i | i | nt | -2.9
COc1nc(Nc2cccc(C(F)(F)F)c2)nc(OC)n1 | i | i | i | nt | i
O=C(CCCSc1nc2ccccc2[nH]1)NC1=NCCS1 | 1.7 | i | i | nt | nt
Cc1ccc(C)c(OCCOCCN2CCOCC2)c1 | i | i | i | nt | i
CCOCc1nnc(NC(=O)c2cccs2)s1 | 2.1 | i | i | i | i
Cc1[nH]c2ccc(C(=O)OCCN(C)C)cc2c1C | i | nt | i | i | -4.02
c1ccc(-n2ncc3c(N4CCCCC4)ncnc32)cc1 | i | i | i | i | -6.9
COc1ccccc1N/C(=N/S(=O)(=O)c1ccc(C)cc1)c1ccc(Cl)cc1 | nt | nt | nt | i | nt
CCOC(=O)C(CCC#N)(CCC#N)C(=O)OCC | i | i | i | nt | i
Cn1c(=O)[nH]c(=O)c2c1ncn2CCCc1ccccc1 | i | i | i | i | i
COc1ccccc1-c1cc(C(=O)NCCc2ccccc2)no1 | nt | nt | nt | 79 | nt
COc1ccc(N2CCN(C(=O)c3ccc(OCC4CCCO4)cc3)CC2)cc1 (centres undefined) | i | i | i | i | i
Cc1ocnc1C(=O)Nc1ccc(Cl)cc1 | i | i | i | nt | -1.89
CC(=O)C1=C(O)C(=O)N(Cc2ccccc2)C1c1ccco1 (centres undefined) | i | i | i | nt | i
CCn1c2ccccc2c2cc(NC(=O)CCCN3C(=O)CCC3=O)ccc21 | i | i | i | i | i
COCc1nnc(NC(=O)c2ccc(NC(C)=O)cc2)s1 | i | i | i | 84 | i
O=C(NC1CCCC1)c1ccc2nc(-c3ccco3)c(-c3ccco3)nc2c1 | i | i | 7.07 | i | i
Cn1c2c(c(=O)n(C)c1=O)C(c1cc3c(cc1Br)OCO3)CC(=O)N2 (centres undefined) | i | 31.8 | i | nt | nt
CC1CCN(Cc2c(C#N)c3ccccc3n2C)CC1 | i | i | i | nt | i
CCOC(=O)C(CO)(NC(C)=O)C(=O)OCC | 1.3 | i | i | i | i
COc1cccc(-n2c(Cc3cc(=O)[nH]c(=O)[nH]3)nnc2SCC(=O)N2CCCC2)c1 | i | i | i | i | i
OCCCc1nc2n(n1)C(c1cccs1)C=C(c1ccccc1)N2 (centres undefined) | -14.9 | i | 431 | nt | i
Cc1ccc(C)c(-c2nnc(OCC(=O)Nc3cc(C)on3)c3ccccc23)c1 | i | i | i | nt | i
SMILES | M1 antagonist | AP complement | M1 ag | mHtt clearance | D1 allo mod
CC(=O)c1cc(-c2nc3ccccc3n2C)n(C)c1 | i | i | i | 71 | i
CN(C)/C=N/c1sc2c(c1C#N)CCC2 | i | i | i | i | i
O=C(Cn1cccc1C(=O)c1ccccc1)NCc1ccco1 | i | i | i | i | -3.5
C=CCOc1nc2c(c(=O)n(C)c(=O)n2C)n1Cc1ccccc1Cl | i | nt | i | i | nt
O=C(Cc1c[nH]c2ccccc12)NCc1ccc2c(c1)OCO2 | i | i | i | nt | i
O=C(O)CCn1c(-c2ccccc2)cc2c1CCCC2=O | 0.72 | i | i | nt | nt
O=C(Nc1cccnc1N1CCOCC1)c1cc2ccccc2oc1=O | i | i | i | nt | 4.2
FC(F)(F)C(Oc1nc(NC2CCCCC2)nc(N2CCOCC2)n1)C(F)(F)F | i | i | i | i | i
CC(=NCCN1CCNCC1)C1=C(O)CC(C)(C)CC1=O | i | i | i | i | i
CC1CN(c2nc3c(c(=O)n(C)c(=O)n3C)n2Cc2c(Cl)cccc2Cl)CC(C)O1 (centres undefined) | 3.16 | i | i | nt | i
COc1ccc(CCNc2cc(-c3ccccc3)nc3ncnn23)cc1 | nt | nt | nt | i | nt
CCCOc1ccc(C(=O)Nc2ccc(Cl)cn2)cc1 | nt | nt | nt | i | nt
CCN1CCN(c2ncnc3c2cnn3-c2ccc(Cl)cc2)CC1 | -1.37 | i | i | nt | nt
O=C(/C=C\Nc1ccccn1)c1ccccc1 | i | i | i | nt | -6.9
CC1CCN(CC(O)COc2ccc(F)cc2)CC1 (centres undefined) | i | i | i | nt | -5.6
CCCCN(CCCC)CCn1cnc2c([nH]c3ccc(OC)cc32)c1=O | i | i | i | i | i
O=C(Cn1nc(-c2ccccc2)ccc1=O)NCCN1CCN(Cc2ccccc2)CC1 | i | i | i | nt | -5
O=C1C(C=NCc2cccnc2)=C(O)c2ccccc21 | i | i | i | nt | i
Cc1cccc(N2CCN(C(=O)Cc3cn(C)c4ccccc34)CC2)c1C | nt | nt | nt | i | nt
O=C(CSc1ccc(Cl)cc1)OCc1nnc(-c2ccccc2)o1 | i | i | i | nt | i
COc1cccc(-c2cn3nc4c(nc3n2)CCCC4)c1 | i | i | i | i | -4.82
CCc1ccc(N=c2c([N+](=O)[O-])nn(-c3ccccc3)n2O)cc1 | nt | nt | nt | 71 | nt
Cc1cc(C)n(CC(=O)n2c3ccccc3c3ccccc32)n1 | nt | i | nt | nt | i
CCN(CC)c1ccc2c(Cl)c(Br)c(=O)oc2c1 | i | i | 37.6 | nt | i
Cc1c(C(=O)NCc2cccnc2)sc2nc(-c3ccc(F)cc3)cn12 | i | i | i | nt | -5.77
SMILES | M1 antagonist | AP complement | M1 ag | mHtt clearance | D1 allo mod
COc1ccccc1NC(=O)N1CCCC1C(=O)NC12CC3CC(CC(C3)C1)C2 (centres undefined) | i | i | i | nt | i
CCCN1CNC(=S)N(c2cc(C)ccc2C)C1 | nt | nt | nt | i | nt
O=C(CN1CCCCC1)Nc1ccccc1 | nt | nt | nt | i | nt
COc1ccc2c(c1OC)C(=O)N(c1cccc(C(F)(F)F)c1)C2 | i | i | i | nt | -2.7
Cc1cccc(-n2ncc3c(NCCCn4ccnc4)ncnc32)c1 | i | i | i | nt | -4.11
COc1ccccc1N1CCN(C(=O)c2cc(-c3ccc(C)cc3)on2)CC1 | i | i | i | i | i
O=C(Nc1ccc2c(c1)OCCO2)c1cc2sccc2n1Cc1ccccc1 | nt | nt | nt | i | nt
O=C(OCn1nnc2ccccc2c1=O)c1ccc(S(=O)(=O)N2CCOCC2)cc1 | i | i | i | i | i
O=C(CNC(=O)c1cccs1)NCCN1CCN(c2ccccc2F)CC1 | i | i | i | nt | -3.6
CCOc1cccc(-c2nnc(SCC(=O)Nc3cc(C)ccc3OC)n2N)c1 | i | i | i | i | i
CC(C)(C)N=Cc1cc(-c2ccccc2)sc1O | nt | nt | nt | i | nt
COc1cccc(CNC(=O)Nc2cccs2)c1 | nt | i | nt | nt | -3.4
COc1ccc(-c2nn(C)c(=O)c3ccccc23)cc1CNC(=O)CN1CCOCC1 | i | nt | i | nt | i
O=C(c1c(F)c(F)c(F)c(F)c1F)N1CCN(c2cccc(C(F)(F)F)c2)CC1 | i | i | i | i | i
Cc1ccc2cc(C)c3nnc(SCC(=O)Nc4nc5c(s4)CCCC5)n3c2c1 | nt | nt | nt | i | nt
COc1cc(NC(=O)Nc2cccc(Cl)c2)c(OC)cc1NC(=O)CN1CCCCC1 | i | i | i | i | -4

High-throughput results: PubChem, several laboratories
